Results taken from ChEMBL document CHEMBL1165851, “Synthesis and inhibitory evaluation of cyclohexen-2-yl- and cyclohexyl-substituted phenols and quinones to endothelial cell and cancer cells” (Eur J Med Chem, 2010).

Assays:
[1] = Antiproliferative activity human CCC-HPF1 cells after 20 hrs by MTT assay; assay type: cell-based; details: ccc-hpf1, 96 h, in the assay text read “96 hrs” for “20 hrs”
Method in brief: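 HUVECs isolated from fresh umbilical cords and used at passages 3–8, grown in EGM-2. A549 and Bel-7402 in RPMI 1640; MCF-7 and ccc-HPF-1 in DMEM; all at 37 °C, 5% CO2. Seeded 1000 (HUVEC, Bel-7402), 1500 (MCF-7, ccc-HPF-1) or 2000 (A549) cells/well and left 20 h. Compound then added from PBS dilutions (final DMSO 0.1%), triplicate, 96 h. Readout MTT viability; IC50/CC50 from viability versus concentration.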

HUVEC = assay: Antiproliferative activity HUVEC after 96 hrs by MTT assay
MCF7 = assay: Antiproliferative activity human MCF7 cells after 96 hrs by MTT assay
Bel-7402 = assay: Antiproliferative activity human Bel7402 cells after 96 hrs by MTT assay
A549 = assay: Antiproliferative activity human A549 cells after 96 hrs by MTT assay
[2] = Homo sapiens, HUVEC, 96 h, read-out: IC50
[3] = Homo sapiens, MCF7, 96 h, read-out: IC50
[4] = Homo sapiens, Bel-7402, 96 h, read-out: IC50
[5] = Homo sapiens, A549, 96 h, read-out: IC50

Row | SMILES | IC50 (MCF7; mcf7) | IC50 (Bel-7402; bel-7402) | IC50 (A549; a549) | IC50 (MCF7; [3]) | IC50 (Bel-7402; [4]) | IC50 (A549; [5]) | CC50 [1] | IC50 (HUVEC; huvec) | IC50 (HUVEC; [2])
1 | Oc1cccc2c1C1CCCCC1O2 (stereo not given) | Not Active | Not Active | Not Active | – | – | – | Not Active | Not Active | –
2 | CO[C@@H]1[C@H](OC(=O)NC(=O)CCl)CCC2(CO2)[C@H]1[C@@]1(C)O[C@@H]1CC=C(C)C (single isomer, unassigned) [O-CHLOROACETYLCARBAMOYLFUMAGILLOL] | – | – | – | ≥ 50 µM | ≥ 50 µM | 50 µM | – | – | 0.0089 µM
3 | Cc1cc(O)c(C2C=CCCC2)c(O)c1 (stereo not given) | Not Active | Not Active | Not Active | – | – | – | Not Active | Not Active | –
4 | CC(=O)O[C@H]1C(=O)[C@@]2(C)[C@H]([C@H](OC(=O)c3ccccc3)[C@]3(O)C[C@H](OC(=O)[C@H](O)[C@@H](NC(=O)c4ccccc4)c4ccccc4)C(C)=C1C3(C)C)[C@]1(OC(C)=O)CO[C@@H]1C[C@@H]2O [PACLITAXEL] | – | – | – | – | – | 0.0049 µM | – | – | –
5 | Cc1c(O)c(C2C=CCCC2)cc(C2C=CCCC2)c1O (stereo not given) | – | – | – | ≥ 50 µM | ≥ 50 µM | ≥ 50 µM | – | – | 33 µM
6 | Oc1c(C2C=CCCC2)ccc2ccccc12 (stereo not given) | – | – | – | ≥ 50 µM | ≥ 50 µM | ≥ 50 µM | – | – | 22 µM
7 | CC(C)(C)C1=CC(=O)C(C2C=CCCC2)=CC1=O (stereo not given) | – | – | – | ≥ 50 µM | ≥ 50 µM | ≥ 50 µM | – | – | 6.8 µM
8 | Cc1ccc(C2C=CCCC2)c(O)c1O (stereo not given) | – | – | – | 32.4 µM | 30 µM | 35.6 µM | – | – | 27.1 µM
9 | O=C1C=C(C2CCCCC2)C(=O)C=C1C1CCCCC1 | – | – | – | ≥ 50 µM | 31.3 µM | 31.9 µM | – | – | 7.8 µM
10 | Oc1c(C2C=CCCC2)ccc(C2C=CCCC2)c1O (stereo not given) | – | – | – | ≥ 50 µM | ≥ 50 µM | ≥ 50 µM | – | – | 28.8 µM
11 | Oc1ccccc1C1C=CCCC1 (stereo not given) | – | – | – | ≥ 50 µM | ≥ 50 µM | ≥ 50 µM | – | – | 31.5 µM
12 | O=C1C=C(C2C=CCCC2)C(=O)c2ccccc21 (stereo not given) | – | – | – | 40.2 µM | 31.2 µM | 31.8 µM | – | – | 26.7 µM
13 | COc1cccc2c1C(=O)c1c(O)c3c(c(O)c1C2=O)C[C@@](O)(C(=O)CO)C[C@@H]3O[C@H]1C[C@H](N)[C@H](O)[C@H](C)O1 [DOXORUBICIN] | – | – | – | – | 0.58 µM | – | – | – | –
14 | Cc1c(O)ccc(C2C=CCCC2)c1O (stereo not given) | Not Active | Not Active | Not Active | – | – | – | Not Active | Not Active | –
15 | O=C1C=C(C2C=CCCC2)C(=O)C=C1C1C=CCCC1 (stereo not given) | – | – | – | ≥ 50 µM | ≥ 50 µM | ≥ 50 µM | – | – | 6.2 µM
16 | CC1=CC(=O)C(C2C=CCCC2)=CC1=O (stereo not given) | – | – | – | ≥ 50 µM | ≥ 50 µM | 30.9 µM | – | – | 9.1 µM

The next lines start with results.

Row | IC50 (MCF7; mcf7) | IC50 (Bel-7402; bel-7402) | IC50 (A549; a549) | IC50 (MCF7; [3]) | IC50 (Bel-7402; [4]) | IC50 (A549; [5]) | SMILES | CC50 [1] | IC50 (HUVEC; huvec) | IC50 (HUVEC; [2])
17 | – | – | – | ≥ 50 µM | ≥ 50 µM | ≥ 50 µM | Oc1cc(C2C=CCCC2)c(O)cc1C1C=CCCC1 (stereo not given) | – | – | 2 µM
18 | – | – | – | ≥ 50 µM | ≥ 50 µM | ≥ 50 µM | CC(C)(C)c1cc(O)c(O)c(C2C=CCCC2)c1 (stereo not given) | – | – | 10 µM
19 | – | – | – | ≥ 50 µM | 26.9 µM | 34.4 µM | Cc1cc(O)c(O)c(C2C=CCCC2)c1 (stereo not given) | – | – | 15.3 µM
20 | – | – | – | ≥ 50 µM | 30.3 µM | 36.3 µM | CC(C)(C)c1cc(O)c(C2CCCCC2)cc1O | – | – | 7.4 µM
21 | – | – | – | ≥ 50 µM | ≥ 50 µM | ≥ 50 µM | CC(C)(C)C1=CC(=O)C(C2CCCCC2)=CC1=O | – | – | 6 µM
22 | Not Active | Not Active | Not Active | – | – | – | Cc1cc(O)c2c(c1)OC1CCCCC21 (stereo not given) | Not Active | Not Active | –
23 | – | – | – | ≥ 50 µM | ≥ 50 µM | ≥ 50 µM | CC(C)(C)c1cc2c(cc1O)C1CCCCC1O2 (stereo not given) | – | – | 22.4 µM
24 | – | – | – | ≥ 50 µM | ≥ 50 µM | ≥ 50 µM | CC(C)(C)c1cc(O)c(C2C=CCCC2)cc1O (stereo not given) | – | – | 1.4 µM
25 | – | – | – | 31.1 µM | 22.7 µM | 27.7 µM | Cc1cc(O)c(O)cc1C1CCCCC1 | – | – | 8.3 µM
26 | – | – | – | ≥ 50 µM | ≥ 50 µM | ≥ 50 µM | CC(C)(C)c1cc(O)cc(C2C=CCCC2)c1O (stereo not given) | – | – | 11.6 µM
27 | – | – | – | ≥ 50 µM | ≥ 50 µM | ≥ 50 µM | Oc1cc(C2CCCCC2)c(O)cc1C1CCCCC1 | – | – | 8.2 µM
28 | – | – | – | 26.4 µM | 8.5 µM | 9.5 µM | Cc1cc(O)c(O)cc1C1C=CCCC1 (stereo not given) | – | – | 4.7 µM
